From PubChem BioAssay
A selection: hits, their analogues and other compounds. The true share with any hit is near 1.8%.
ZTA DNA inh – counter-screen for EBNA-1 inhibitors: inhibitors of Epstein-Barr virus ZTA. P03206. ZTA-DNA binding, fluorescence polarization. 320,000 compounds, 0.15% hits. inhibition, % at 11 µM; in the data active = inhibition above about 33%
EBNA-1 inh – EBNA-1 DNA-binding inhibitors, primary screen, biochemical, fluorescence polarization | inhibition, % at 14.8 µM | 300,000 compounds, 0.34% hits | AID 1950, 2009; in the data active = inhibition above about 28%
GSTO1 inh – inhibitors of recombinant GSTO1, primary screen, counter-screen for RBBP9 inhibitor project, biochemical, fluorescence polarization. Glutathione S-transferase omega-1 (Homo sapiens), P78417. activity-based probe fluorescence polarization. inhibition, % at 5.96 µM. 300,000 compounds, 1.1% hits. AID 1974, 2009;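 active = inhibition above the campaign mean inhibition plus 3 SD, cut at about 35% in these data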;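 note: 0% = GSTO1-1 with DMSO and 100% = wells lacking GSTO1-1 enzyme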
procasp3 activ – activators of human procaspase-3 D3A mutant, primary screen, biochemical, absorbance, PC-3 D3A mutant, single concentration | 330,000 compounds, 0.11% hits | Caspase-3 (Homo sapiens), P42574 | recombinant procaspase-3 D3A, Ac-DEVD-pNA absorbance 405 nm | activation, % at 8.5 µM;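 active = activation above the mean of all tested compounds plus 3 SD, cut at about 21% in these data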;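 note: 0% = DMSO alone and 100% = DMSO wells spiked with extra 5 µM PC-3 D3A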
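Evaluation: percent activation relative to control range; Material: Procaspase-3 D3A mutant, all three cleavage aspartates alanine; Compound: single dose, 8.5 µM nominal compound, 0.8% DMSO; Replication: one well per compound; Signal: absorbance at 405 nm, 0 and 120 min; Schedule: 1 h preincubation plus 2 h reaction at 25 °C.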
procasp7 counter – procaspase-7 activators, primary screen, counter-screen for procaspase-3 activator project, biochemical, absorbance, HTS, human | Caspase-7 (Homo sapiens), P55210 | recombinant procaspase-7, Ac-DEVD-pNA absorbance 405 nm; D23A/D198A/D206A triple mutant, cannot self-cleave; scale: DMSO 0, 5 µM enzyme 100 | activation, % at 8.5 µM | 330,000 compounds, 0.093% hits | AID 463210, 2010;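 active = percent activation above the screen-wide mean plus 3 SD, cut at about 25% in these data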
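System: Procaspase-7 triple mutant (PC-7 D3A); measure: % activation from two-timepoint absorbance difference, scaled to controls; times: 1 h compound preincubation, 2 h substrate cleavage, 25 °C; also added: Ac-DEVD-pNA substrate, 400 µM as added; measured by: Epi-absorbance of released pNA at 405 nm, two timepoints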
Apaf1 inhib – inhibitors of human Apaf-1 apoptosome, primary screen, biochemical, DEVD-Rh110 fluorescence, uHTS. Apoptotic protease-activating factor 1 (Homo sapiens), O14727. reconstituted apoptosome caspase-3 activity. inhibition, % at 20 µM. 330,000 compounds, 0.71% hits; active = inhibition of at least 40% at 20 µM;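 note: plate controls were DMSO wells for no effect and DEVD-CHO caspase inhibitor wells for full effect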
Target sequence (O14727 whole entry, looked up): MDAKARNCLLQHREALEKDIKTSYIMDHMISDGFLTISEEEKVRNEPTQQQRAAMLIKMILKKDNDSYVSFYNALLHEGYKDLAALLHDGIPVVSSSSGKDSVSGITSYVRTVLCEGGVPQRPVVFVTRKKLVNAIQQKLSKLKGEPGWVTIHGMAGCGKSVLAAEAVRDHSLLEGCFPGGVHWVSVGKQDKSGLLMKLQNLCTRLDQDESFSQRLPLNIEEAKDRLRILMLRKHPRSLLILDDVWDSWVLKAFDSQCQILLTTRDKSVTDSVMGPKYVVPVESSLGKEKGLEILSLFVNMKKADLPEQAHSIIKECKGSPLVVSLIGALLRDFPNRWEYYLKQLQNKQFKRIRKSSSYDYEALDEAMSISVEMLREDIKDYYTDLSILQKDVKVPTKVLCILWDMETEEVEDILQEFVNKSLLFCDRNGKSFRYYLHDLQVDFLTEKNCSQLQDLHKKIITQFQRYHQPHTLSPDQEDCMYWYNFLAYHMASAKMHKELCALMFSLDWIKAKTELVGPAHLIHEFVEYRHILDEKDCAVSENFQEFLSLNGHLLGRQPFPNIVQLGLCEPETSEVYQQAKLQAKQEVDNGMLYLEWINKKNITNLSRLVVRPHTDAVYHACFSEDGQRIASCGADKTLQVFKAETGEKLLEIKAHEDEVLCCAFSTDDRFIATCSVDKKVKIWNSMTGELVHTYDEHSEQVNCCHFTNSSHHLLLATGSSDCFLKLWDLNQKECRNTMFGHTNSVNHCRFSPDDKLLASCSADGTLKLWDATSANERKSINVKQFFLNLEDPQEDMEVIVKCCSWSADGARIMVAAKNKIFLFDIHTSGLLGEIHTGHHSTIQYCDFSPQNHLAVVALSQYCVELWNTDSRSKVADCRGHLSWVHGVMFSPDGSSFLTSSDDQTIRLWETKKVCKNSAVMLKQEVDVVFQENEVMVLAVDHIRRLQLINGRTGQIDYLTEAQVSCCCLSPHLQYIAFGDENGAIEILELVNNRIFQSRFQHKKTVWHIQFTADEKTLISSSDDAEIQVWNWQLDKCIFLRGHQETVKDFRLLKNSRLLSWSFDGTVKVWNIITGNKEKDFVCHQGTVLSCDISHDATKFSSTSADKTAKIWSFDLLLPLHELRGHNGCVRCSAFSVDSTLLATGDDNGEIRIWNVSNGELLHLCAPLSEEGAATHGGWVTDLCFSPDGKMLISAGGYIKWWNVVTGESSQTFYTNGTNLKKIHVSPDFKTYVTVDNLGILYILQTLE
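Material: biochemical Apaf-1 apoptosome reconstitution. Medium: Hepes buffer, pH 7.5. Also added: cytochrome c activation, bis-DEVD rhodamine 110 substrate. Timing: 30 min compound preincubation, 50 min activation, room temperature. Measured by: rhodamine 110 fluorescence at Ex 480/Em 540 nm.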
Active calls of the source: *; nt = not tested or not shown.

SMILES	ZTA DNA inh	EBNA-1 inh	GSTO1 inh	procasp3 activ	procasp7 counter	Apaf1 inhib
CCOC(=O)C1=C(C)N(C[C@@H]2CC[C@@H](Cc3ccc(-c4ccccc4)cc3)O2)C(=O)NC1C1CC1 (some centres not stated)	nt	nt	nt	2	5	34
CC(/C=C1\SC(=O)N(CC(=O)Nc2ccc(O)cc2)C1=O)=C\c1ccccc1	7	28*	5	-5	18	7
COC(=O)Cc1c(C)nc2nc(-c3ccc(OC)cc3)[nH]n2c1=O	-5	11	-1	-2	7	6
COc1ccc(NC(=O)CNc2cccc(S(=O)(=O)N3CCCCCC3)c2)c([N+](=O)[O-])c1	1	nt	nt	-3	-4	5
CC(C)CNC(=S)N1CCC(Cc2ccccc2)CC1	nt	nt	nt	nt	nt	5
CCCn1c(SC(C)C(=O)NCC2CCCO2)nc2sc(CC)cc2c1=O (configuration not stated)	-1	-5	0	-4	-4	-8
Oc1ccc(C=Nc2ccc3ncccc3c2)c(O)c1	12	11	-10	0	-2	95*
CCOc1ccccc1NC(=O)c1cc(S(=O)(=O)NCc2ccco2)ccc1F	11	-6	35*	-11	-7	19
NC(=S)N/N=C/c1cccc(O)c1O	-3	4	84*	-12	-22	10
Cc1cccc(C)c1NC(=O)CN(C)C(=O)c1ccccc1SCC(=O)N1CCCC1	-15	-13	20	0	-2	42*
COc1ccccc1NC(=O)COn1nnc2ccc(S(=O)(=O)N3CCOCC3)cc21	-13	1	36*	-1	0	1
O=C(NCCCO)Nc1ccc2nc(-c3ccco3)c(-c3ccco3)nc2c1	58*	1	66*	-16	-15	57*
CC1=NNC(=O)C1CC(=O)N/N=C/C(C)=C/c1ccccc1 (configuration not stated)	13	10	6	-2	12	-5
COc1ccc(OC(C)C(=O)NC2CCCCCCC2)cc1 (configuration not stated)	3	9	10	5	5	0
CCN(Cc1ccccc1)C(=O)Cc1c[nH]c2ccccc12	-10	1	5	-5	-6	11
COc1cccc(CN(C)C(=O)c2ccccc2Sc2ccccc2C#N)c1OC	nt	nt	nt	nt	nt	22
Cc1ccc(Nc2nc(-c3sc(C)nc3C)cs2)cc1	-6	-6	8	-5	3	16
COc1ccc(S(=O)(=O)NCCSCc2ccc(Cl)cc2)cc1NC(C)=O	nt	nt	nt	nt	nt	7
c1ccc(C[C@H]2CNCCN2CCCCC2CCCCC2)cc1	-7	-5	-8	-2	-8	49*
CCOC(=O)c1c(NC(=O)c2c(C(=O)O)cccc2[N+](=O)[O-])sc2c1CCCC2	0	11	2	-8	-4	10
CCCc1ccc(C(C)NC(=S)NC2CCCCC2)cc1 (configuration not stated)	nt	nt	nt	nt	nt	11
Cc1ccc(S(=O)(=O)N2C[C@@H]3[C@H]4CC[C@H](C4)[C@@H]3[C@@H](C)[C@@H]2c2cn(Cc3ccccc3)c3ccc(F)cc23)cc1	nt	nt	nt	-9	13	14
OCCNc1c2ccccc2nc2c(F)c(F)c(F)c(F)c12	2	-8	-54	-44	-15	nt
N#Cc1c(NC(=O)c2ccco2)sc2c1CCC2	10	5	36*	-5	-8	-14
C=CC(=O)Nc1ccc(Nc2nc(NC3CCC(N(C)C)CC3)nc3c2ncn3C(C)C)cc1 (configuration not stated)	nt	nt	nt	-3	7	46*
SMILES	ZTA DNA inh	EBNA-1 inh	GSTO1 inh	procasp3 activ	procasp7 counter	Apaf1 inhib
Oc1ccc(/C=N/N2CCOCC2)c(O)c1O	8	-9	38*	-16	-27	21
O=C(COC(=O)Cc1ccc(Cl)cc1)Nc1ccccc1-c1ccccc1	-9	1	36*	2	1	12
CCCCCCCCCCn1c2c(c(=N)c3c1CCC3)CCC2	-8	-2	0	-2	12	74*
O=C(O)c1cc(S(=O)(=O)Nc2ccc3oc(=O)sc3c2)ccc1O	2	7	60*	-21	-34	6
NS(=O)(=O)c1ccc(NC(=O)COC(=O)c2ccc([N+](=O)[O-])s2)cc1	1	0	44*	-2	2	10
O=C(Nc1ccc2oc(-c3ccncc3)nc2c1)c1ccccc1	10	9	5	-3	2	-3
CCNc1ccc(Br)cc(C(=O)/C=C/c2ccc3c(c2)OCO3)c1=O	6	12	53*	-7	-14	33
Nc1c(C(=O)N/N=C/c2cccnc2)oc2nc(-c3ccco3)cc(-c3ccco3)c12	5	5	9	-11	-15	-12
O=[N+]([O-])c1cccc(N/N=C/c2cccc(O)c2O)c1	8	-5	35*	-15	-8	14
Cc1noc(NS(=O)(=O)c2ccc(NC(=O)c3ccc(Cl)c(S(=O)(=O)N(C)c4ccccc4)c3)cc2)c1C	nt	nt	nt	nt	nt	12
CC(/C=N/NC(=O)Cc1cc(=O)[nH][nH]1)=C\c1ccccc1	5	3	31	-1	-10	60*
COc1cc(/C=N/N=C2/C(=O)Nc3ccccc32)ccc1O	5	-6	13	10	4	-445
N#Cc1c(NC(=O)C2CC(c3ccccc3O)=NO2)sc2c1CCC2 (configuration not stated)	-6	34*	-2	1	-8	14
